High-throughput results deposited in PubChem BioAssay by several laboratories.
AI-2 QS mod = modulates the Vibrio harveyi AI-2 quorum sensing system; Vibrio harveyi JMH597 AI-2 luminescence/OD600 ratio, 9 h; stronger effect = lower value; strain lacks LuxN and CqsS sensors; 0 = neutral-control median; activity change, % at 7.5 µM; actives 0.4% (n = 300,000); AID 2094; in the data active = activity change below about -75%, passing the limit was not always enough;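 note: luminescence divided by OD600 gain over 9 h not by final OD600 alone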
ALR inh = blocks human ALR sulfhydryl oxidase activity | actives 3.8% (n = 290,000) | inhibition, % (no concentration beside the values) | purified ALR, DTT oxidation, H2O2 HRP-luminol luminescence | P55789;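 active = mean replicate inhibition above about 79%, with every replicate also reaching it, limit read from the data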
HCV core dimer = HCV core protein dimerization inhibition; TR-FRET GST/Flag-core106 dimerization, 1536-well; inhibition, % at 5 µM; actives 0.33% (n = 300,000);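 active = inhibition above the mean of all tested compounds plus 3 SD, set per screening campaign, cut at about 45% in these data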
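Assay system: Tagged HCV core106 pair (GST and Flag) | Buffer or medium: KF-containing HEPES buffer, pH 7.45, DTT, CHAPS, BSA | Also added: Eu donor and XL665 acceptor anti-tag antibodies | Dosing: One concentration, 5 µM, in 0.5% DMSO | Timing: 4 h at 22.5 °C | Technique: TR-FRET 671 and 617 nm emission | Repeats: Singlicate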
HSF-1 act = increases HSF-1 driven luciferase reporter signal; NIH3T3-HGL HSF-1 luciferase reporter, MG132, 8 h; 100% = twice DMSO control signal; activation, % at 9 µM; actives 1.7% (n = 300,000); AID 504408;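 active = mean replicate activation of at least 50% with a set share of replicates each reaching 50%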;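 note: 0% = median of the neutral control wells and 100% = twice that signal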
PHOSPHO1 inh = PHOSPHO1 (human) inhibition. inhibition, % at 13.3 µM. actives 1.1% (n = 290,000). recombinant PHOSPHO1, absorbance phosphatase assay. Q8TCT1; in the data active = inhibition above about 60%
Target sequence (Q8TCT1 whole entry, looked up): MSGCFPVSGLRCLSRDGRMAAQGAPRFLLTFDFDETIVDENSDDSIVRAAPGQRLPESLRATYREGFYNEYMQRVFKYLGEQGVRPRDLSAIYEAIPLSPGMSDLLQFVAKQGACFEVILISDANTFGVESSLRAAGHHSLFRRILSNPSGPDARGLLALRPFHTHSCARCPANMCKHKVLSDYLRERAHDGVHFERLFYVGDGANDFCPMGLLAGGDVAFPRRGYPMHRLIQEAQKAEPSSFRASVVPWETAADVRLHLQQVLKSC
HSF1 inhib = HSF1 inhibition; NIH3T3-HGL HSE-luciferase, MG132-induced, luminescence 8 h; stronger effect = lower value; activity change, negative = inhibition, % at 7.5 µM (by protocol); actives 0.77% (n = 300,000); AID 2098;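 active = more than half of replicate wells show activity change below -50%, luminescence cut by over half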;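 note: luciferase reports HSF-1 transcriptional activity via heat shock element; 0% = median of DMSO wells and -100% = zero luminescence signal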
Active calls of the source: *; nt = not tested or not shown. An excerpt weighted towards active compounds, which were near 6.8% of everything screened.

SMILES	AI-2 QS mod	ALR inh	HCV core dimer	HSF-1 act	PHOSPHO1 inh	HSF1 inhib
O=C(C1CCC(=O)N(C2CC2)C1)N1CCC(Oc2cccc(C(F)(F)F)c2)CC1 (configuration not stated)	-2.6	nt	nt	3.5	2.8	-2.1
N#C/C(=C\c1ccc(O)c(O)c1)C(=O)NCCc1ccccc1	nt	98.5*	-4.6	nt	nt	nt
CC(=O)Nc1ccc(NC(C)=O)s1	-1.1	87.0*	-8.2	17.3	20.0	-4.9
COc1ccc(NS(=O)(=O)c2ccc(O)c(NC(=O)c3cc4c(C)nn(-c5ccc(F)cc5)c4s3)c2)cc1	30.6	-2.8	42.7	33.9	2.4	8.8
COC(=O)c1c[nH]n2c(=O)cc(CCl)nc12	-0.8	nt	9.6	-9.0	-17.9	6.2
COc1cc(/C=C(\C#N)c2nc3ccc(C)cc3[nH]2)cc([N+](=O)[O-])c1O	nt	nt	nt	nt	36.7	nt
Cc1cc(NC(=O)c2ccc(S(=O)(=O)Nc3ccccc3)cc2)no1	-2.1	98.3*	-1.7	15.1	38.2	-6.9
O=C(NCc1ccco1)c1ccc(S(=O)(=O)N2CCCCC2)cc1	35.8	nt	-2.1	-50.6	3.4	-38.3
COc1ccc(Br)cc1/C=N/Nc1ccccn1	22.3	-1.6	nt	0.7	44.7	-3.3
CC(=O)c1c(C)oc2c1cc(NS(=O)(=O)c1ccc(C(=O)O)cc1)c1ccccc12	nt	-25.7	-3.5	27.0	40.0	3.8
Fc1ccc(-c2ncc3ccccn23)cc1	11.2	nt	0.1	35.3	24.1	18.4
CC(=O)N1c2ccc(S(=O)(=O)N3CCC(C(=O)Nc4ncccc4C)CC3)cc2CC1C (configuration not stated)	1.5	-0.5	-15.7	13.3	47.5	0.7
CC(C)CN1C(=O)C(=O)N(CC(=O)N(C)CC(=O)Nc2ccc(F)cc2)C1=O	nt	-3.7	nt	nt	nt	nt
CCOC(=O)C(=Cc1ccc(F)cc1)C(=O)OCC	7.3	-2.0	-2.0	125.9*	17.3	122.5
C/C(=N\Nc1nc(-c2cc(C)ccc2C)cs1)c1cc2ccccc2oc1=O	9.4	15.2	57.0*	9.5	-11.9	6.3
O=C(CN1C(=O)c2ccccc2S1(=O)=O)c1ccc2c(c1)OCCO2	20.8	-13.6	-1.6	-81.4	16.0	-78.4*
Cc1ccc(S(=O)(=O)NCc2ccccc2)cc1C(=O)NC1CCC(C)CC1 (configuration not stated)	13.8	-11.2	0.0	7.5	33.4	9.9
COc1ccc(C)cc1NC(=S)NNC(=O)c1ccccc1Cl	nt	77.2*	2.7	nt	45.1	nt
N#Cc1nc(-c2cccc3ccccc23)oc1NCCN1CCCCC1	11.6	14.5	3.0	70.2*	1.0	55.2
COc1cc(/C=N/N2C(=O)C3C4C=CC(CC4)C3C2=O)ccc1O (configuration not stated)	10.4	90.2*	-4.0	15.7	-12.7	-4.3
COCCCn1c(CCC(=O)O)ccc1-c1cccs1	22.3	98.2*	-0.8	33.8	7.3	8.1
COc1cccc(/C=N/n2c(-c3n[nH]c4c3CCC4)n[nH]c2=S)c1OC	21.5	56.5	-0.1	0.3	10.5	-2.5
Cc1c(Cc2ccccc2)c(=O)oc2cc(OC(=O)c3ccccc3)ccc12	-13.9	nt	7.3	6.0	8.2	4.0
O=C(O)CC1S/C(=N/N=C/c2ccc(-c3ccccc3[N+](=O)[O-])o2)NC1=O (configuration not stated)	23.9	98.0*	-6.3	6.2	-6.0	-1.7
CC(C)c1ccc(S(=O)(=O)Nc2ccc(N3CCOCC3)cc2)cc1	23.5	45.5	9.3	2.9	27.9	-4.4
CCN(CC)S(=O)(=O)c1ccc(C(=O)N2CCN=C2SCc2cccnc2)cc1	6.1	98.9*	0.8	-1.3	-6.8	5.8
CNC(=O)C1Cc2ccccc2CN1S(=O)(=O)c1ccc(OC)c(OC)c1 (configuration not stated)	3.9	-30.6	9.1	-1.5	8.5	-2.9
Cc1nc(N)sc1-c1csc(Nc2ccccn2)n1	15.1	nt	nt	-10.5	70.2*	-15.8
